Measurements: ChEMBL document CHEMBL1121471, “Synthesis and structure-activity relationships among alpha-adrenergic receptor agonists of the phenylethanolamine type” (J Med Chem, 1980)

Legend:
[1] = target: T1, Adrenergic receptor alpha (Rattus norvegicus) (UniProt P15823+P23944+P43140+P22086+P19328+P22909); test: Binding affinity to alpha adrenergic receptors in rat aorta; format: tissue-based
Method in brief: (§1)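 Helical strips of rat aorta (1.5–2 cm × 3–4 mm) were held in Krebs-Henseleit at 37 °C, gassed with 95% O2/5% CO2, at 2 g resting tension, and equilibrated about 2 h. Cumulative contraction curves were recorded isometrically, first for norepinephrine, then after washout and 1 h rest for the test agonist. pD2 (−log ED50) was derived by the Ariens–Van Rossum method. Intrinsic activity is the compound's maximum response divided by the norepinephrine maximum.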

[2] = target: T1, Adrenergic receptor alpha (Rattus norvegicus); test: Ratio of maximum contraction of rat aorta elicited versus that elicited by noradrenaline (defined as intrinsic activity); format: functional, tissue-based; method in brief: as §1
[3] = Intrinsic activity of the compound, which is expressed as the ratio of the maximum response to the maximum response to norepinephrine; format: functional; method in brief: as §1

| SMILES | pD2 [1] | Ratio [2] | Intrinsic [3] |
| --- | --- | --- | --- |
| NCC(O)c1ccc(O)c(Cl)c1 (stereo not drawn) | 5.85 | 1 |  |
| CC(C)c1cc(C(O)CN)ccc1O (stereo not drawn) | 6.53 | 1.2 |  |
| NCC(O)c1ccc(O)c(I)c1 (stereo not drawn) | 5.5 | 0.9 |  |
| NCC(O)c1ccc(O)c(C(=O)O)c1 (stereo not drawn) | 4.07 | 1 |  |
| Cc1cc(C(O)CN)ccc1O (stereo not drawn) | 5.96 | 1 |  |
| COc1cc(C(O)CN)ccc1O (stereo not drawn) | 6.23 | 1.1 |  |
| NCC(O)c1ccc(O)cc1 (stereo not drawn) | 6.08 | 1.1 |  |
| CS(=O)(=O)Nc1ccc(C(O)CN)cc1O (stereo not drawn) | 3.2 | 0.8 |  |
| CS(=O)(=O)Nc1cc(C(O)CN)ccc1O (stereo not drawn) | 7.19 | 1.1 |  |
| NCC(O)c1ccc(O)c(C2CCCCC2)c1 (stereo not drawn) | 6.73 | 1.1 |  |
| CCc1cc(C(O)CN)ccc1O (stereo not drawn) | 6.09 | 0.9 |  |
| NCC(O)c1ccc(Cl)c(O)c1 (stereo not drawn) | 6.35 | 1.1 |  |
| NCC(O)c1ccc(C2CCCCC2)c(O)c1 (stereo not drawn) | 4.86 | 0.7 |  |
| COc1ccc(C(O)CN)cc1O (stereo not drawn) | 4.97 | 1 |  |
| CCc1ccc(C(O)CN)cc1O (stereo not drawn) | 5.2 | 1.1 |  |
| NC[C@H](O)c1ccc(O)c(O)c1 | 8.8 | 1 |  |
| NCC(O)c1ccc(O)c(F)c1 (stereo not drawn) | 6.78 | 1 |  |
| NCC(O)c1ccc(I)c(O)c1 (stereo not drawn) | 4.99 | 0.9 |  |
| CC(C)c1ccc(C(O)CN)cc1O (stereo not drawn) | 5 | 0.7 |  |
| Cc1ccc(C(O)CN)cc1O (stereo not drawn) | 5.66 |  | 1.3 |
| NCC(O)c1ccc(Br)c(O)c1 (stereo not drawn) | 5.58 | 1 |  |
| COC(=O)c1cc(C(O)CN)ccc1O (stereo not drawn) | 4.85 | 0.9 |  |
| NCC(O)c1cccc(O)c1 (stereo not drawn) | 8.21 | 1 |  |
| NCC(O)c1ccc(O)c(Br)c1 (stereo not drawn) | 5.57 | 1.1 |  |
